Assay outcomes: PubChem BioAssay, The Scripps Research Institute Molecular Screening Center
M4 antag: antagonists of human muscarinic M4 receptor (CHRM4); P08173; CHO-hM4 cells, ACh EC80, Fluo-8 calcium fluorescence; inhibition, % at 3 µM; 360,000 tested, 0.73% active; AID 624125;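 active = inhibition above its plate's cutoff, the mean inhibition of sample wells plus 3 SD, cut at about 27% in these data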;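 also: 0% = acetylcholine EC80 with DMSO and 100% = DMSO without agonist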
CHRM4 agonist: CHRM4 agonism in calcium assay; activation, % at 3 µM; CHO-K1 hM4/Gqi5, Fluo-8 calcium fluorescence; vehicle 0%, full acetylcholine response 100%; 360,000 tested, 0.14% active; P08173;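 active = activation above the run mean over all test wells plus 3 SD, cut at about 32% in these data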;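 also: peak over basal fluorescence ratio per well then scaled between controls; 0% = DMSO wells and 100% = acetylcholine at EC100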
OXTR potentiate: potentiators of human oxytocin receptor; P30559; CHO-OTR cells, Fluo-8 calcium fluorescence, potentiator mode; 0% = oxytocin EC15, 100% = EC100; activation, % at 3 µM; 320,000 tested, 0.061% active; AID 2445;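 active = activation above that plate's cutoff, the mean activation of tested compounds plus 3 SD, cut at about 6.6% in these data, passing the limit was not always enough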;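 also: 100% uses oxytocin at 75 nM as the full agonist control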
Target sequence (P30559 whole entry, looked up): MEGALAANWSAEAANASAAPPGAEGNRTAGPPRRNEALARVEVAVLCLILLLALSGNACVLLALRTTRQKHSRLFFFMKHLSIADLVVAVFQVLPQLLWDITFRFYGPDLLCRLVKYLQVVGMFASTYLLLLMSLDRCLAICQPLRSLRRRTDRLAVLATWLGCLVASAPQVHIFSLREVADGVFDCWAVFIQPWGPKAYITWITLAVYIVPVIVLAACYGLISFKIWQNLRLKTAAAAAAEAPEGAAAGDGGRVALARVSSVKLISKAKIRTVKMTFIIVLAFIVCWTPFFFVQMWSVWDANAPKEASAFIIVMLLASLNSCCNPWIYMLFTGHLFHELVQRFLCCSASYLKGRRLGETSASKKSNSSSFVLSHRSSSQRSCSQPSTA
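Material: CHO-OTR cells, human receptor; compound dosing: single dose, 3.0 µM nominal final compound concentration; schedule: 6 min compound pre-incubation at room temperature, 100 s kinetic read; measured by: kinetic Fluo-8 calcium fluorescence; read-out basis: % activation vs EC15 and EC100 oxytocin; controls: EC15 oxytocin alone as 0%, 75 nM oxytocin as 100%; replicates: singlicate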
V1R ag counter: V1a receptor agonism, counter-screen for OXTR agonists; P37288; CHO-V1R cells, Fluo-8 calcium fluorescence, agonist mode; 0% DMSO, 100% 3 nM vasopressin; activation, % at 3 µM; 320,000 tested, 0.25% active;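 active = activation above the mean activation of all tested compounds plus 3 SD, per screening run, cut at about 20% in these data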;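 also: signal is peak over basal fluorescence ratio across a 100 second FLIPR read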
CHRM4 PAM: positive allosteric modulators of human muscarinic M4 receptor; AID 624126; 360,000 tested, 0.4% active; CHO-K1 hM4/Gqi5, Fluo-8 calcium fluorescence, ACh EC20; 0% = ACh EC20, 100% = maximal ACh; activation, % at 3 µM; P08173;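 active = activation above its plate's cutoff, the mean activation of sample wells plus 3 SD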
OXTR ag: agonists of human oxytocin receptor; CHO-OTR cells, Fluo-8 calcium fluorescence; normalized: DMSO 0%, oxytocin 100%; 320,000 tested, 0.32% active; activation, % at 3 µM; P30559; AID 2435;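 active = activation above the mean of all tested compounds plus 3 SD, cutoff set per screening run, cut at about 20% in these data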;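 also: peak over basal fluorescence ratio from a 100 s FLIPR kinetic read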
* hit, by the source's call; . = not tested or not shown; ! = a repeat was not active. A selection: hits, their analogues and other compounds. The true share with any hit is near 1.5%.

SMILES	M4 antag	CHRM4 agonist	OXTR potentiate	V1R ag counter	CHRM4 PAM	OXTR ag
c1ccc2c(c1)Cc1ccccc1O2	-8	2	0	1	-1	2
CC1CC(=O)Nc2cc([N+](=O)[O-])ccc2N1 (stereo unspecified)	-11	0	-6	0	0	0
O=C(CN1CCN(CCOCCO)CC1)N1c2ccccc2Sc2ccc(Cl)cc21	34*	1	-7	1	-16	3
OC1c2c(F)cccc2N=C2CCCCN21 (stereo unspecified)	-4	0	.	.	5	.
CCOC(=O)[C@]12CCCC=C1N(CCc1ccc(OC)c(OC)c1)C(=O)[C@H](CC(=O)NCCc1ccccc1OC)C2	-2	15	.	.	-8	.
COc1ccc(-c2nc(-c3cccc(C(F)(F)F)c3)no2)cc1OC	-1	1	-6	0	30*	0
CCn1c(N)c(C(=O)Nc2ccccc2C(=O)OC)sc1=S	-14	1	-8	-1	37*	-1
O=C1CC(N2CCN(C/C=C/c3ccccc3)CC2)C(=O)N1Cc1cccs1 (stereo unspecified)	34*	3	-3	1	-24	1
COc1ccc(N(Cc2ccccc2)S(=O)(=O)c2cccc(C(=O)NCC3CCCO3)c2)cc1 (stereo unspecified)	-4	5	.	.	14	.
Cc1ccc2nc(-c3ccc(NC(=S)NC(=O)CC(C)C)cc3)sc2c1	-1	0	0	1	10	1
Cc1c(CN2CCC(CO)(CCOc3ccccc3)CC2)[nH]c2c(Cl)cccc12	29*	15	-17	8	-15	13
O=C(O)c1ccccc1C(=O)Nc1nc(-c2ccc3ccccc3c2)cs1	3	-2	-2	1	24*	0
CC1CCCC(C)N1C(=O)COC(=O)c1n[nH]c(=O)c2ccccc12 (stereo unspecified)	-11	1	-5	1	13	1
O=C1CC(N2CCN(Cc3ccccc3)CC2)C(=O)N1 (stereo unspecified)	7	0	5	2	3	3
c1ccc(C(c2ccccc2)c2noc(CN3CCN(CC4CC4)CC3)n2)cc1	31*	1	-10	0	-24	-1
Cc1ccc(C(C)C)cc1OCC(=O)NNC(=O)Nc1ccccc1	61*	4	-6	0	-16	-1
CCOc1cc(OCC)cc(C(=O)N2CCC[C@@H]2C(=O)N2CCC[C@@H]2C(=O)NCc2ccccc2Cl)c1	-4	8	.	.	3	.
O=C1CC(N2CCN(C/C=C/c3ccccc3)CC2)C(=O)N1CCc1ccccc1 (stereo unspecified)	21	20	-8	10	-11	14
COc1ccc(C(=O)OCC(O)COC(=O)c2ccc(OC)cc2)cc1	9	1	-12	0	-1	0
CCOc1cc(N(CC)CC)ccc1/C=C(/C#N)c1nc2ccccc2[nH]1	3	6	-24	116*	-6	114*
Cc1ccc(NC(=O)C(C)OC(=O)CCC2CCCCC2)cc1 (stereo unspecified)	-9	-2	9	-1	9	-2
c1ccc(Nc2cccc3ccccc23)cc1	-18	-1	-7	-1	4	-2
Cc1ccccc1OCC(=O)Nc1ccc2c(c1)Cc1ccccc1-2	8	-1	-2	0	3	1
CSc1ccc(CCNC(=O)CN2C(=O)c3cccnc3Oc3ccc(C)cc32)cc1	33*	15	-10	4	-7	2
CCN1/C(=C/C(C)=O)Sc2ccc(OC)cc21	1	-1	-7	-1	6	-3
Cc1ccc(C(=O)C2C(=O)C3CCC2C3)cc1 (stereo unspecified)	8	0	.	.	-5	.
CN1CCN(CCCN2c3ccccc3Sc3ccc(C(F)(F)F)cc32)CC1	85*!	5	-16	6	-6	9
COc1cc(C)ccc1OCC(=O)OCC(=O)c1[nH]c(C)c(C(C)=O)c1C	-3	11	-9	7	-3	6
